According to ChEMBL document CHEMBL4251664, “Biocompatible Boron-Containing Prodrugs of Belinostat for the Potential Treatment of Solid Tumors” (ACS Med Chem Lett, 2018):
The source made the active and inactive calls. No cut-off for these calls is given here.

Assays:
MCF7 [1] = assay: Antitumor activity against human MCF7 cells implanted in ovariectomized nu/nu mouse assessed as tumor volume at 10 mg/kg, sc administered once daily for 22 days measured on day 12 during compound dosing (reference value: 869 +/- 173 mm3); format: functional
Mus musculus = assay: Toxicity in ovariectomized nu/nu mouse implanted with human MCF7 cells assessed as effect on body weight at 10 mg/kg, sc administered once daily for 22 days; format: organism-based; conditions: in vivo, 528 h
Outline: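 MCF-7 xenograft in mice, dosed 10 mg/kg/day by subcutaneous injection alongside a vehicle group. Treatment ran 22 days. Body weights were compared with the vehicle group, and tumour volume was measured over the same period. At the end, mice were sacrificed and tumours removed.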

NCI-H460 = assay: Antiproliferative activity against human NCI-H460 cells after 72 hrs by resazurin dye based fluorescence assay; format: functional, cell-based; conditions: NCI-H460, 72 h
HeLa [2] = assay: Prodrug conversion in human HeLa cells assessed as belinostat level after 3 days by UHPLC-MS/MS analysis; format: ADME, cell-based; conditions: 72 h
Outline: (§1)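 MDA-MB-231 or HeLa cells were incubated with the pinacol boronate prodrug, and culture medium was sampled daily from day 1 to day 6. The prodrug, boronic acid forms and belinostat were separated, identified and quantified by HPLC coupled to an Orbitrap mass spectrometer. Results are in ng/mL as mean ± SEM of triplicate experiments.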

HeLa [3] = assay: Prodrug conversion in human HeLa cells assessed as (E)-4-((3-(3-(N-phenylsulfamoyl)phenyl)acrylamidooxy)methyl)phenylboronic acid level after 1 day by UHPLC-MS/MS analysis; format: ADME, cell-based; conditions: 24 h; outline: as §1
MCF7 [4] = assay: Antitumor activity against human MCF7 cells implanted in ovariectomized nu/nu mouse assessed as tumor growth inhibition at 10 mg/kg, sc administered once daily for 22 days measured post last dose relative to control; format: functional; conditions: 528 h, read-out: TGI
HeLa [5] = assay: Prodrug conversion in human HeLa cells assessed as (E)-4-((3-(3-(N-phenylsulfamoyl)phenyl)acrylamidooxy)methyl)phenylboronic acid level after 6 days by UHPLC-MS/MS analysis; format: ADME, cell-based; conditions: 144 h; outline: as §1
HeLa [6] = assay: Prodrug conversion in human HeLa cells assessed as (E)-4-((3-(3-(N-phenylsulfamoyl)phenyl)acrylamidooxy)methyl)phenylboronic acid level after 4 days by UHPLC-MS/MS analysis; format: ADME, cell-based; conditions: 96 h; outline: as §1
MDA-MB-231 [7] = assay: Prodrug conversion in human MDA-MB-231 cells assessed as (E)-4-((3-(3-(N-phenylsulfamoyl)phenyl)acrylamidooxy)methyl)phenylboronic acid level after 4 days by UHPLC-MS/MS analysis; format: ADME, cell-based; conditions: mda-mb-231, 96 h; outline: as §1
MCF7 [8] = assay: Antitumor activity against human MCF7 cells implanted in ovariectomized nu/nu mouse assessed as tumor remission at 10 mg/kg, sc administered once daily for 22 days measured at 1 day interval for 3 weeks during compound dosing; format: functional, organism-based
MDA-MB-231 [9] = assay: Prodrug conversion in human MDA-MB-231 cells assessed as (E)-4-((3-(3-(N-phenylsulfamoyl)phenyl)acrylamidooxy)methyl)phenylboronic acid level after 5 days by UHPLC-MS/MS analysis; format: ADME, cell-based; conditions: mda-mb-231, 120 h; outline: as §1
[10] = target: T1, Protein deacetylase HDAC6 (Homo sapiens, UniProt Q9UBN7); assay: Inhibition of human HDAC6 using RHKK(Ac)AMC as substrate
T1 sequence (Q9UBN7 whole entry): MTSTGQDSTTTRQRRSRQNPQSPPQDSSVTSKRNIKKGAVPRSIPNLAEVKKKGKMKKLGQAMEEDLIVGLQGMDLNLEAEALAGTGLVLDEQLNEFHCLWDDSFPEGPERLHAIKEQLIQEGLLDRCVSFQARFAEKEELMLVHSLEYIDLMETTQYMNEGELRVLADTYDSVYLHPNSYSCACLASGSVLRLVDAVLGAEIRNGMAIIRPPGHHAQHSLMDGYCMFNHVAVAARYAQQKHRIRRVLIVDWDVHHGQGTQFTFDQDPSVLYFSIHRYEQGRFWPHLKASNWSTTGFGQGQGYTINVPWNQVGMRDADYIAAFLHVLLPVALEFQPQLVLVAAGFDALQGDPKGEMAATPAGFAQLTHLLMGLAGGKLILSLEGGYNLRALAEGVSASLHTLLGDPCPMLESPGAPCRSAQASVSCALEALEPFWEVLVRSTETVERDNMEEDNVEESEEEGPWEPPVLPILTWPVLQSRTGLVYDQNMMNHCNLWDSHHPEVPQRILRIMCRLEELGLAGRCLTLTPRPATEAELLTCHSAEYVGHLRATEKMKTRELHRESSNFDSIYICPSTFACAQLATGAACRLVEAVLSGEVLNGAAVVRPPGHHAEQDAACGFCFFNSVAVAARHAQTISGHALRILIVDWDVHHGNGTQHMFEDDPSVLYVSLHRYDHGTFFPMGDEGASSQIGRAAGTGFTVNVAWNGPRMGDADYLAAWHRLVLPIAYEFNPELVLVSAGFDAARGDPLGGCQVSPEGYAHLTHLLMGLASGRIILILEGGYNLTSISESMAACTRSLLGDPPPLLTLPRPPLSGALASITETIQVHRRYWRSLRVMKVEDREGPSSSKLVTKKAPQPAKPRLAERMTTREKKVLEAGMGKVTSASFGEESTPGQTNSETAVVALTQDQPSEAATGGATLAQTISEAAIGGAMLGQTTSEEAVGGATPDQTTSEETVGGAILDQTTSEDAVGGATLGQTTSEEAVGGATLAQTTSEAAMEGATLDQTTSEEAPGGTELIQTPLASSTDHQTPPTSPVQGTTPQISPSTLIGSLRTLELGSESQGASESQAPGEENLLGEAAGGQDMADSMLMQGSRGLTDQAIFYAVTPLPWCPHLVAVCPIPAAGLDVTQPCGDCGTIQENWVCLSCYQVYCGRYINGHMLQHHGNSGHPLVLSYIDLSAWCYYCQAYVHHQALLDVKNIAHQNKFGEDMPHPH

Q: How did the Activity (MCF7 [1]) turn out when `CC1(C)OB(c2ccc(CONC(=O)/C=C/c3cccc(S(=O)(=O)Nc4ccccc4)c3)cc2)OC1(C)C` was run?
A: 153 mm3

Q: And the Activity (Mus musculus)?
A: Non-Toxic

Q: And the IC50 (NCI-H460)?
A: 0.43 µM

Q: What about the Drug metabolism (HeLa [2]) of the same molecule?
A: 13.4 ng/mL

Q: And the Drug metabolism (HeLa [3])?
A: 282.7 ng/mL

Q: What about the inhibition in vivo at 10 mg/kg (MCF7 [4]) of the same molecule?
A: 85.4%

Q: What about the Drug metabolism (HeLa [5]) of the same molecule?
A: 49.6 ng/mL

Q: And the Drug metabolism (HeLa [6])?
A: 107 ng/mL

Q: And the Drug metabolism (MDA-MB-231 [7])?
A: 171.8 ng/mL

Q: And the Activity (MCF7 [8])?
A: Active

Q: And the Drug metabolism (MDA-MB-231 [9])?
A: 145.8 ng/mL

Q: And the EC50 [10]?
A: 20.2 µM
